CHT block – inhibitors of human choline transporter CHT; Q9GZV3; CHT-expressing cells, membrane potential dye, choline response; active compounds read low; hit rate 0.86% among 310,000; B-score at 10 µM;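 active = B-score over 3 SD under the library average, and starting fluorescence ratio not unusually high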;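 note: choline stimulus applied at its EC90 after an EC20 pre-addition; B-score computed on integrated fluorescence ratio after choline addition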
VLA-4 inh – inhibition in a human VLA-4 binding assay. inhibition, % (about 7 µM as worked out from the volumes in the protocol). P13612. hit rate 0.2% among 330,000. VLA-4 expressing cells, ligand binding flow cytometry; in the data active = inhibition above about 50%
CHT PAM – allosteric activators of human choline transporter CHT; hit rate 0.49% among 310,000; AID 488977; Q9GZV3; CHT-expressing cells, membrane potential dye, choline EC20; active compounds read high; LV-AA mutant CHT in HEK293 cells; B-score at 10 µM;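 active = initial fluorescence not abnormally high and integrated response B-score, plate-corrected, over 3 SD above library mean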
T cell modulator – T cell immune modulators affecting CD8 T cell-vesicle binding; AID 2052; response (vesicle binding), % at 7 µM; 2C CD8+ T cell-vesicle binding, flow cytometry; active compounds read low; hit rate 0.068% among 330,000;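 active = response, share of CD8 T cells binding vesicles, and their 90th percentile fluorescence all below set limits, cut at about 80% in these data, passing the limit was not always enough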;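 note: values below 100% mean blocked vesicle binding to the CD8+ T cells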
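Read-out – percent CD8+ FL2 mean versus row control · System – murine 2C transgenic CD8+ T lymphocytes · Times – 1.5 h cell–vesicle binding at 37 °C, then 20 min icy labelling · Control set – naked vesicles low, QL9 vesicles with vehicle high · Detection – cytometric PE anti-B7-1 and Alexa647 anti-CD8 signals after 1% paraformaldehyde fixation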
CHT inh conf – human CHT inhibition, confirmatory screen. hit rate 70% among 2,400. CHT-expressing cells, choline membrane potential dye; LV-to-AA substituted CHT, HEK293 cells. CHT activity remaining % of control (active compounds read low), % at 10 µM. shares compounds with CHT block;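 active = choline transporter activity left, mean of duplicates at 10 µM, below buffer-only control mean minus 3 SD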;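 note: depolarization triggered by choline at its EC90 following an EC20 pre-addition; 0% = hemicholinium-3 full block and 100% = buffer-only control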
HEK293 MPD ctr – counter-screen for CHT inhibitors: effect in parental HEK293 cells; membrane potential dye, choline response; active = decrease or increase beyond buffer ±3SD; shares compounds with CHT block; membrane potential ratio readout (active if shifted either direction beyond buffer ±3SD; no single direction) at 10 µM; AID 493222; hit rate 4% among 2,400;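 note: parental cells lack the transporter so any hit is non-specific; ratio is peak minus trough fluorescence over baseline after EC90 choline challenge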
Numbers without * were called inactive; i = inactive; / = no result shown. Most compounds without a hit are left out; they make up all but 1.5% or so of the library.

SMILES	CHT block	VLA-4 inh	CHT PAM	T cell modulator	CHT inh conf	HEK293 MPD ctr
c1ccc(-c2nc(N3CCCCCC3)c3ccccc3n2)nc1	i	14	i	185	/	/
CCCN1CCN(C(=O)c2c(Cl)cnn2C)CC1	i	16	i	0	/	/
S=C(NCCCN1CCOCC1)N(Cc1ccccc1)Cc1ccccc1	i	15	i	233	/	/
O=C(NCCCN1CCOCC1)c1onc(CSc2ccc(F)c(F)c2)c1C(=O)NCCCN1CCOCC1	i	-2	i	562	/	/
COc1ccc(Oc2cccc(Cl)c2CNC(=O)CCCC(=O)O)cc1	i	-3	i	455	/	/
Cc1noc(C)c1NC(=O)Nc1ccc2c(c1)C(=O)N([C@@H](C)CO)C[C@@H](C)[C@@H](CN(C)Cc1ccc3c(c1)OCO3)O2	/	41	/	756	/	/
CCOc1cc(N2CCOCC2)c(OCC)cc1NC(=O)C1CC(=O)N(c2ccc(C)cc2)C1 (centres undefined)	/	2	/	310	/	/
COc1cc(-c2c(-c3cc(OC)c(OC)c(OC)c3)noc2C)ccc1F	i	28	i	432	/	/
CC[N+]1(CC)CC2=Cc3c(ccc4ccccc34)CC2C1 (centres undefined)	-6.4*	11	i	273	46%*	i
Cn1c(-c2sc3ccccc3c2Cl)n[nH]c1=S	-5.1*	11	i	408	50%*	i
C#CC[N+](C)(C)CC#Cc1ccc(C)cc1	i	-19	i	232	/	/
CC1CCCN(c2ccc3nncn3n2)C1 (centres undefined)	i	3	i	170	/	/
CCCCNC(=O)Nc1c(C(=O)OC)[nH]c2ccc(C)cc12	-6.9*	-49	i	886	i	i
CCC(Oc1ccccc1)C(=O)Nc1nnc(C)s1 (centres undefined)	i	6	i	515	/	/
CCC1CCCCN1C(=O)c1ccc(OC)c(OC2CCN(C(C)C)CC2)c1 (centres undefined)	i	2	i	222	/	/
O=S(=O)(c1ccc(N2CCN(S(=O)(=O)c3ccccc3)CC2)nc1)N1CCCC1	i	0	i	227	/	/
O=c1c2cc(NC(=S)NC3CCCCC3)ccc2nc2n1CCCCC2	-5.4*	8	i	121	58%*	i
CCCCn1nc2cc(C(=O)NC3CCCc4ccccc43)ccc2c1OCC (centres undefined)	-9.6*	3	i	404	21%*	i
CN(C)c1ccc(C(=O)c2ccc(O)cc2O)cc1	-6*	1	i	347	61%*	i
COC(=O)Cn1c(CN2CCN(c3ccc(F)cc3)CC2)nc2c1c(=O)n(C)c(=O)n2C	-11*	26	i	178	-12%*	i
O=C(O)CC1=C(Nc2ccccc2)C(=O)N(c2ccccc2)C1c1ccc(Br)cc1 (centres undefined)	-5.9*	-8	i	450	25%*	i
COC(=O)C1CN(C(=O)C(C)Oc2ccccc2Cl)c2ccccc2O1 (centres undefined)	-5.2*	3	i	196	71%*	i
Cc1nn(C)c(C)c1CN(C)S(=O)(=O)c1ccc2ccccc2c1	-5.1*	8	i	i	51%*	i
C=CCOc1ccccc1CNCc1ccc(F)cc1	-7.5*	-1	i	481	26%*	-14*
O=C(CCC1CCCC1)NCCS(=O)(=O)N1CCN(c2ccc(F)cc2)CC1	-5.2*	-6	i	774	i	i
SMILES	CHT block	VLA-4 inh	CHT PAM	T cell modulator	CHT inh conf	HEK293 MPD ctr
Cc1cc(OCC(=O)Nc2cc(C(C)(C)C)on2)ccc1[N+](=O)[O-]	i	1	i	287	/	/
COc1ccc(-c2noc(N3CCC(C(=O)Nc4ccc(OC)cc4OC)CC3)n2)cc1	-6.6*	18	i	634	i	i
CC(=O)Nc1ccc(NC(=O)c2c(-c3ccccc3)noc2C)cn1	i	-2	i	303	/	/
COc1ccc2c(c1)CCCN2C(N)=O	i	5	i	502	/	/
COc1ccc(CN(C(=O)c2ccco2)c2ccccc2)cc1	-5*	2	i	201	i	i
COc1ccc(C2=NOC(Cn3nc(C(=O)NCc4cccc(Br)c4)cc3-c3ccccc3)C2)cc1 (centres undefined)	/	-12	/	189	/	/
CCC(C(=O)Nc1cccc(C(=O)O)c1)c1ccccc1 (centres undefined)	i	17	i	297	/	/
Cc1nc(Oc2ccccc2)c2ccccc2n1	-7*	14	i	233	i	i
CCC(=O)Nc1cc2nn(-c3ccc(OC)cc3)nc2cc1C	-6.6*	14	i	0	i	i
CC1CCCCC1NC(=O)C1CCCN(S(=O)(=O)c2ccc(-n3cnnn3)cc2)C1 (centres undefined)	-9.5*	10	i	297	52%*	i
CCN1CCn2c3c(c4cccc(C)c42)CCCC31 (centres undefined)	-11*	-12	i	216	36%*	i
CCCCOC(=O)c1ccc(NC(=O)c2c(N)n(C)c(=O)[nH]c2=O)cc1	i	11	i	986	/	/
O=C(Nc1ccc(S(=O)(=O)Nc2nccs2)cc1)c1c(F)c(F)c(F)c(F)c1F	-5*	0	i	244	35%*	i
Cc1c(C)n(CCc2ccccc2)c2ncnc(NN)c12	-6.1*	-17	i	228	61%*	i
Cc1ccccc1N(C)S(=O)(=O)c1ccc2[nH]cc(C(=O)NCC3CCCO3)c(=O)c2c1 (centres undefined)	-7*	9	i	384	68%*	i
Cc1ccc2cc3c(NS(=O)(=O)c4cccc5nonc45)nn(CC(C)C)c3nc2c1	-6*	4	i	359	64%*	i
Cc1ccc(CSc2nc3nc(C)cc(C)n3n2)cc1	i	10	i	386	/	/
CCOc1ccc(Oc2c(/C=N/NC(N)=O)c(C)nn2-c2ccccc2)cc1	i	6	i	214	/	/
CCc1oc(C(=O)O)cc1COC	-11*	10	i	188	i	i
COc1ccc(CC2=CC(=O)c3ccccc3C2=O)cc1	i	-2	i	123	/	/
CN(C(=O)CC1C(=O)NCCN1Cc1cccc(C(F)(F)F)c1)C1CCOCC1 (centres undefined)	i	8	i	349	/	/
